Assay results taken from paper PMC2645920 (Journal of the American Chemical Society, 2008).

What was measured:
Dynamic light scattering = format: physicochemical; settings: 750 μM in 1X PBS
Summary of the method: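 Test compound dissolved in 1X PBS (pH 7.2), pre-filtered, and read at 22 °C with a 25 mW, 750 nm laser and a 90° detector. Detergent runs added 0.01% Triton-X 100. Each sample got ten repeat measurements, filtered on sum of squares and baseline error. Hr was derived by regularization from the autocorrelation decay. Intensity (kcps) is the mean of three or more measurements, compared with buffer.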

[1] = target: HIV-1 frameshift stimulatory sequence (FSS) RNA hairpin (Seq. F); test: Fluorescence titration; format: binding; settings: FT
[2] = tested on: (CUG)109 RNA – MBNL1 protein interaction; test: Enzyme Fragment Complementation; format: biochemical; settings: EFC assay, immobilized (CUG)109 RNA, PL-MBNL1
[3] = target: 5′-FAM-CCG-(CUG)10-CGG-3′ RNA (Seq. A); test: Fluorescence titration; format: binding; settings: FT

| Hr (hydrodynamic radius) (Dynamic light scattering; pH 7.2) | Intensity (Dynamic light scattering; pH 7.2) | Hr (hydrodynamic radius) (Dynamic light scattering; pH 7.2 + Triton-X 100 (0.01%)) | Intensity (Dynamic light scattering; pH 7.2 + Triton-X 100 (0.01%)) | Compound | Kd [1] | Inhibitory effect on (CUG)n – MBNL1 interaction [2] | Kd [3] |
| --- | --- | --- | --- | --- | --- | --- | --- |
| 69.25 nm | 242±10 kcps | 40.72 nm | 190±24 kcps | Nc1c(/N=N/c2ccc(-c3ccc(/N=N/c4cc(S(=O)(=O)O)c5ccccc5c4N)cc3)cc2)cc(S(=O)(=O)O)c2ccccc12 [Congo Red] | – | – | – |
| – | – | – | – | (Quin-Cys-Pro-Phe)2 [Compound 5-5] | 350 ± 110 nM | do not show any inhibitory effect | > 40 µM |
